Bioassay records from PubChem.
Compounds with a hit are over-represented: about 3.1% of the library has one in this group of screens.
LEDGF integ inh: blocks HIV-1 LEDGF/p75-dependent DNA integration | inhibition, % at 3.7 µM | actives 0.64% (n = 370,000) | TR-FRET IN-LEDGF/p75 DNA integration, Eu/Cy5;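 active means inhibition above the screen-wide mean plus 3 SD, cut at about 13% in these data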;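 further: signal is the Cy5 over europium emission ratio at 671 and 618 nm; 0% = plate median of compound wells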
ABHD5-PLIN5 inh: blocks binding of human ABHD5 to perilipin-5. inhibition, % at 4 µM. Split G. princeps luciferase complementation, luminescence, 4 h. actives 0.78% (n = 360,000). AID 602281;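 active means inhibition above the mean inhibition across every tested compound plus 3 SD, cut at about 22% in these data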;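 further: 0% = DMSO only wells and the 100% control is not disclosed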
PRMT1 inh: inhibitors of human PRMT1. Q99873. recombinant PRMT1, activity-based probe fluorescence polarization. inhibition, % at 2.79 µM. actives 1.3% (n = 370,000);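 active means inhibition above about 21% made by adding two undisclosed values, limit read from the data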
Target sequence (Q99873 whole entry, looked up): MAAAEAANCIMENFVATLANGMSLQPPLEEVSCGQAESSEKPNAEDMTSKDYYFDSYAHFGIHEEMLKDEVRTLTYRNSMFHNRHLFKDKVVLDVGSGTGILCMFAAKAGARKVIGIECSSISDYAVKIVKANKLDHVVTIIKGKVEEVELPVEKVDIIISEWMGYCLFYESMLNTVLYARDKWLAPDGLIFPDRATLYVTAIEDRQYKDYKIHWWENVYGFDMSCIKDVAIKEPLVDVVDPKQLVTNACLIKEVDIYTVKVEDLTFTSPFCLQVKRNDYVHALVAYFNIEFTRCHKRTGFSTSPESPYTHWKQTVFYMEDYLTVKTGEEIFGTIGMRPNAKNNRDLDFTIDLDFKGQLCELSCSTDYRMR
MBD2 DNA inh: blocks human MBD2 binding to methylated DNA; Q9UBB5; inhibition, % at 4.4 µM; actives 0.31% (n = 370,000); TR-FRET, MBD2 binding to methylated oligonucleotide; in the data active means inhibition above about 13%
UHRF1 binding: UHRF1 methyl-DNA binding inhibition. UHRF1 binding to methylated oligo, TR-FRET. inhibition, % at 4.4 µM. actives 0.75% (n = 370,000). AID 687016; in the data active means inhibition above about 21%;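 further: UHRF1 SRA domain binding a hemimethylated CpG hairpin DNA probe; 0% = median of test compound wells and 100% = reference inhibitor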
RBBP9 inhibitor: inhibitors of human serine hydrolase RBBP9; AID 1515; inhibition, % at 7.94 µM; recombinant RBBP9, FP-Rh probe fluorescence polarization; O75884; actives 0.2% (n = 220,000);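 active means inhibition above the campaign mean of all tested compounds plus 3 SD, cut at about 14% in these data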;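 further: plate controls were DMSO wells with RBBP9 for no effect and wells lacking RBBP9 protein for full effect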
Target sequence (O75884 whole entry, looked up): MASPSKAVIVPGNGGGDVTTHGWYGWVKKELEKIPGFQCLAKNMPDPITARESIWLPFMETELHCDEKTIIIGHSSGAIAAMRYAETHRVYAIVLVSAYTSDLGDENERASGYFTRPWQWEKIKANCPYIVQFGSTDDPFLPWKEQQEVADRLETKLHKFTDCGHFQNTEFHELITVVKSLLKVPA
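System: RBBP9 protein / Buffer or medium: Tris/NaCl buffer pH 8.0 with 0.1% Pluronic / Probe or stimulus: Serine-hydrolase probe FP-Rh, 375 nM pre-mixing / Dosing: 7.94 µM single dose, 0.794% DMSO / Times: enzyme-compound preincubation 30 min, then probe labeling 45 min, 25 °C / Technique: fluorescence polarization (mP), excitation 525 nm, emission 598 nm / Replication: singlicate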
IN multimer act: counter-screen for LEDGF/p75 integration inhibitors: HIV-1 integrase multimerization activators; shares compounds with LEDGF integ inh; TR-FRET HIV-1 integrase multimerization, biochemical; activation, % at 7.7 µM; actives 17% (n = 2,000); AID 1053131; in the data active means activation above about 8.9%
TRFRET interf: TR-FRET optical interference, LEDGF/p75 integration counter-screen; shares compounds with LEDGF integ inh; TR-FRET optical interference counterscreen, HIV-1 IN multimerization; inhibition, % at 7.7 µM; 2,000 tested, under 10 active; AID 1053135;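 active means inhibition above the mean over all tested compounds plus 3 SD, which no compound reached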;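 further: 0% = integrase with antibodies and DMSO and 100% = antibodies without integrase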
IN-LEDGF confirm: LEDGF/p75-dependent HIV-1 integration inhibition, confirmation; shares compounds with LEDGF integ inh; TR-FRET LEDGF/p75-dependent HIV-1 integration, biochemical; inhibition, % at 3.7 µM; actives 36% (n = 2,000); AID 1053136; in the data active means inhibition above about 14%
An asterisk follows results filed as active; . = not tested or not shown.

SMILES | LEDGF integ inh | ABHD5-PLIN5 inh | PRMT1 inh | MBD2 DNA inh | UHRF1 binding | RBBP9 inhibitor | IN multimer act | TRFRET interf | IN-LEDGF confirm
CCn1c(SCC(=O)OCc2ccccc2)nnc1-c1ccco1 | 19.0* | 8.8 | 2.5 | 0.8 | 2.9 | -10.8 | 0.4 | -2.1 | -9.6
Cn1c(N)c(C#N)c2c(c1=S)CSC(C)(C)C2 | -0.2 | -14.8 | 11.3 | -7.8 | -4.2 | -2.9 | . | . | .
CC(C)[C@H](NC(=O)c1ccc(Cl)c(Cl)c1)C(=O)N1CCC[C@H]1C(=O)NCCc1ccccc1Cl | 1.2 | . | 0.6 | -0.3 | -1.4 | . | . | . | .
CC1=C(C)CC(C(=O)Nc2nc(-c3ccc(C)cc3C)c(C)s2)C(C(=O)O)C1 (stereo not drawn) | 24.7* | -4.2 | -2.6 | -3.8 | -1.2 | -3.0 | 5.4 | -27.3 | -0.3
CCOc1ccc(-c2cc(C(C)=O)c3n(c2=O)CCC3)cc1 | -1.6 | . | -0.4 | -2.2 | 3.3 | . | . | . | .
O=C(NCCCN1CCOCC1)C1Nc2ccc(OC(F)(F)F)cc2C2C=CCC12 (stereo not drawn) | -0.2 | 3.2 | -0.1 | -5.3 | -4.4 | . | . | . | .
CC(NC(=O)Nc1ccc(O)cc1)(C(F)(F)F)C(F)(F)F | 19.5* | -18.6 | 13.8 | -7.3 | -1.1 | 10.0 | 4.2 | -15.0 | -4.0
Cc1cc(CC(=O)O)c2oc(-c3ccoc3)cc(=O)c2c1 | 14.7* | . | 3.1 | 3.9 | 25.3* | . | 5.0 | -24.9 | 29.1*
O=C(CN(C(=O)c1csnn1)c1ccc2c(c1)OCCO2)NCc1ccccc1 | 25.8* | 10.8 | 1.0 | -1.2 | -1.3 | . | -1.7 | 8.7 | -1.8
Cc1nonc1N1CCN(Cc2cn[nH]c2-c2ccc3c(c2)OCO3)CC1 | 53.3* | 0.9 | -4.0 | 2.7 | 0.8 | -6.3 | -0.4 | 2.1 | -0.4
COc1ccc(NC(=O)N[C@@H](CCSC)C(=O)O)cc1Cl | 81.3* | 1.9 | -1.4 | -3.5 | -1.0 | -0.5 | -2.5 | 12.6 | 1.8
O=[N+]([O-])c1cc2ccccc2c(O)c1O | 17.7* | -51.2 | 12.7 | -15.7 | -4.8 | . | 4.0 | -19.9 | 30.0*
C=CCN1C=C2C(=O)C(C)(OC(=O)c3cnc4ccccc4n3)C(=O)C=C2C=C1/C=C/COC (stereo not drawn) | 25.1* | 6.4 | 17.7 | -1.0 | 5.0 | . | 2.1 | -10.3 | 39.7*
Cc1ccc2nc(NC(=O)c3cc(-c4ccco4)nc4ccccc34)sc2c1 | 4.4 | 7.5 | -3.9 | -2.6 | -4.1 | -7.8 | . | . | .
Cc1cccc(-c2cccc3c4c([nH]c23)[C@@H]2C[C@H](N(C)C(=O)C3CCCCC3)[C@H]([C@H](C)O)CN2CC4)c1 | 1.5 | . | -0.3 | -1.9 | -1.8 | . | . | . | .
Oc1ccc(CNc2ccccc2F)c2cccnc12 | -7.0 | -3.2 | 4.8 | 0.0 | -5.2 | -0.7 | . | . | .
Oc1cc(CNC2CCCCC2)c(O)cc1CNC1CCCCC1 | 13.8* | 1.1 | 12.9 | -7.8 | -6.6 | . | 3.2 | -11.7 | 24.0*
Cc1cc(NC(=O)CSc2nc(C3CC3)nc3sc(C)c(C)c23)no1 | 16.9* | -11.5 | -0.4 | -2.5 | 0.8 | 4.3 | 15.6* | -55.3 | -8.2
Cc1ccc(/C=N/Nc2nncn2N)cc1 | 65.3* | -31.8 | 0.9 | -1.9 | 10.8 | . | -3.2 | 11.4 | 3.8
C[C@H](O)[C@@H]1CN2CCc3c([nH]c4c(-c5ccc6c(c5)OCO6)cccc34)[C@@H]2C[C@@H]1N(C)C(=O)c1ccccc1F | 2.6 | . | 0.9 | 1.6 | -3.4 | . | . | . | .
COC(=O)[C@]12C[C@H](CC(=O)NCc3ccc(OC)c(OC)c3)C(=O)N(Cc3cccc4ccccc34)C1=C[C@H](C(C)(C)C)O[C@@H]2C | -2.8 | . | -0.3 | 1.0 | -1.4 | . | . | . | .
Cc1ccc(C(c2c(O)nc3n(c2=O)CCS3)c2c(O)nc3n(c2=O)CCS3)cc1 | 2.1 | 12.5 | 10.7 | -4.5 | 0.3 | -7.5 | . | . | .
C=CCN1CCN(C(c2ccccc2)c2nnnn2CCC(C)C)CC1 (stereo not drawn) | 56.0* | 0.9 | 1.0 | 0.9 | 0.3 | -7.6 | -4.5 | 15.9 | -0.7
CC(C)(C)NC(=O)c1nn2c(C(F)(F)F)cc(-c3ccccc3)nc2c1Br | 2.7 | -1.9 | 1.8 | -3.6 | -0.2 | . | . | . | .
CC1(C)CC(=O)C=C(NC2CCCCC2)C1 | 2.8 | -3.4 | 0.5 | 0.1 | 1.5 | . | . | . | .
SMILES | LEDGF integ inh | ABHD5-PLIN5 inh | PRMT1 inh | MBD2 DNA inh | UHRF1 binding | RBBP9 inhibitor | IN multimer act | TRFRET interf | IN-LEDGF confirm
O=C(C(=O)N1CCC(CNC(=O)C2COc3ccccc3O2)CC1)c1cccs1 (stereo not drawn) | 20.8* | . | 3.0 | -0.7 | -0.2 | . | 5.0 | -24.0 | -0.7
C/C(=N\NC(=O)c1cc(-c2ccco2)nc2ccccc12)c1cccnc1 | 63.7* | 5.3 | -0.8 | -2.9 | -2.4 | -2.5 | 1.1 | -5.5 | 0.2
O=C(c1ccccc1)N1CCC2CCN(CCc3ccccc3)CC21 (stereo not drawn) | 7.8 | . | -5.2 | -3.9 | 0.2 | . | . | . | .
CC(C)C[C@@H](CN1CCC[C@H]1CN1C(=O)C(=O)NC[C@@H]1Cc1ccc(O)cc1)N1C[C@H](Cc2ccc(O)cc2)N(CCc2ccccc2)C(=O)C1=O | 73.5* | -3.6 | 1.1 | 3.2 | 2.9 | . | 3.2 | -16.1 | -10.1
CC1(C)Cc2c(c(-c3ccco3)[nH]c(=O)c2C#N)CS1 | 18.1* | 7.6 | 74.3* | -0.6 | 14.7 | -1.6 | -0.9 | 4.8 | 23.3*
COc1cc(C(=S)N2CCOCC2)ccc1OS(=O)(=O)c1ccc(C)cc1 | 20.1* | -2.3 | 4.7 | 0.9 | 1.2 | . | 0.3 | -1.2 | -4.8
Nc1cc(S(=O)(=O)N2CCCCC2)ccc1Oc1ccc(Cl)cc1 | 40.0* | -2.8 | -3.5 | -2.5 | -1.4 | 6.5 | -0.1 | 0.5 | -2.8
CN(C)c1cccc2c(S(=O)(=O)NCC3CCN(C(=O)C(=O)c4cccs4)CC3)cccc12 | -4.0 | . | 7.7 | -0.1 | 3.4 | . | . | . | .
Nn1cnnc1N/N=C/c1ccc(Cl)c([N+](=O)[O-])c1 | 44.0* | -63.4 | 1.1 | 3.3 | 10.1 | -7.8 | 0.7 | -2.7 | 7.0
Clc1ccccc1OCCn1nnc2ccccc21 | 29.0* | 0.4 | -1.1 | -3.6 | -0.8 | . | 0.2 | -1.0 | -1.7
COC(=O)c1ccc(N2C(=O)CC(N3CCOCC3)C2=O)cc1 (stereo not drawn) | 1.4 | 4.7 | 2.8 | -2.9 | -2.2 | -4.7 | . | . | .
COC(=O)[C@]12C[C@H](CC(=O)N3CCCC3)C(=O)N(Cc3ccco3)C1=C[C@H](C1CCCC1)O[C@@H]2C | 2.2 | . | -3.2 | 1.6 | 3.5 | . | . | . | .
CC1=NNC(=O)C1C(c1cccc(O)c1)C(C#N)C#N (stereo not drawn) | -4.5 | -0.1 | 7.1 | 0.8 | -1.9 | 11.4 | . | . | .
O=C1N2Cc3ccccc3C2CS(=O)(=O)N1C1CCCC1 (stereo not drawn) | 0.5 | . | 7.3 | 6.9 | 7.8 | . | . | . | .
CCOC(=O)[C@@]12CCCC3=C1N(CCC3)C(=O)[C@H]2CC(=O)NCc1cccs1 | -1.3 | . | -1.5 | 3.0 | -2.7 | . | . | . | .
